# Source: PubChem BioAssay (The Scripps Research Institute Molecular Screening Center)
# TDP2 absorb: blocks human TDP2 phosphodiesterase activity; O95551; recombinant TDP2, T5PNP hydrolysis, p-nitrophenol absorbance 415 nm; inhibition, % at 12.8 µM; 370,000 compounds, 0.34% hits; AID 720702;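 active = inhibition above the mean of all tested compounds plus 3 SD, set per campaign, cut at about 25% in these data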;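 also: 0% = DMSO with enzyme and 100% = buffer with substrate but no TDP2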
#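 Assay system: recombinant human TDP2 / Reagent: T5PNP substrate at 5 mM, a TopII-DNA adduct mimic / Measured by: epi absorbance from released p-nitrophenol / Evaluation: % inhibition relative to enzyme-containing and enzyme-free wells / Control set: enzyme-free and DMSO wells / Replicates: each compound tested once, singlicate / Schedule: enzyme reaction with compound for 2 h at 37 °C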
# ARFGAP1 inh: inhibitors of rat ARFGAP1; AID 651572; Q62848; inhibition, % at 16.5 µM; 360,000 compounds, 0.26% hits; Arfgap1-stimulated ARF1 GTP hydrolysis, GDP FP detection;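 active = inhibition above a per-plate limit, mean inhibition of low control wells plus 3 SD, cut at about 25% in these data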;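 also: 0% = DMSO wells with enzyme and 100% = wells lacking Arfgap1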
# Target sequence (Q62848 1-136 limits assumed): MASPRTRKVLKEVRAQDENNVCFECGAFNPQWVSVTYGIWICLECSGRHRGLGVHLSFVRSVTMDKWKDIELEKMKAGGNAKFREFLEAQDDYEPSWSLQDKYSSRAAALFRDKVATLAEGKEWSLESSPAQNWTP
#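 material = rat Arfgap1 catalytic domain, aa 1-136 | also added = human ARF1(Δ1-17)-GTP substrate | compound dosing = one concentration, 16.5 µM, DMSO 1.26% | times = GTP hydrolysis reaction 2 h at 25 °C | measured by = FP, GDP Alexa 633 tracer displaced from anti-GDP antibody, 620/688 nm | evaluation = percent inhibition of Arfgap1-stimulated GTP hydrolysis | replication = single well per compound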
# MBD2 inh: MBD2-methylated oligo binding inhibition; Q9UBB5; TR-FRET, MBD2 binding to methylated oligonucleotide; inhibition, % at 4.4 µM; 370,000 compounds, 0.31% hits; in the data active = inhibition above about 13%
# UHRF1 binding: blocks human UHRF1 binding to methylated DNA; UHRF1 binding to methylated oligo, TR-FRET; AID 687016; Q96T88; 370,000 compounds, 0.75% hits; inhibition, % at 4.4 µM;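 also: UHRF1 SRA domain binding a hemimethylated CpG hairpin DNA probe; 0% = median of test compound wells and 100% = reference inhibitor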
# LEDGF integ inh: blocks HIV-1 LEDGF/p75-dependent DNA integration. TR-FRET IN-LEDGF/p75 DNA integration, Eu/Cy5. inhibition, % at 3.7 µM. 370,000 compounds, 0.64% hits. AID 743269;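 active = inhibition above the screen-wide mean plus 3 SD, cut at about 13% in these data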;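 also: signal is the Cy5 over europium emission ratio at 671 and 618 nm; 0% = plate median of compound wells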
# ASAP1 GAP inh: inhibitors of human ASAP1 ArfGAP activity; ASAP1-stimulated ARF1 GTP hydrolysis, GDP FP detection; inhibition, % at 16.5 µM; 360,000 compounds, 0.19% hits; in the data active = inhibition above about 25%;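 also: 0% = vehicle with enzyme and substrate and 100% = no enzyme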
# Target sequence (Q9ULH1 325-724 limits assumed): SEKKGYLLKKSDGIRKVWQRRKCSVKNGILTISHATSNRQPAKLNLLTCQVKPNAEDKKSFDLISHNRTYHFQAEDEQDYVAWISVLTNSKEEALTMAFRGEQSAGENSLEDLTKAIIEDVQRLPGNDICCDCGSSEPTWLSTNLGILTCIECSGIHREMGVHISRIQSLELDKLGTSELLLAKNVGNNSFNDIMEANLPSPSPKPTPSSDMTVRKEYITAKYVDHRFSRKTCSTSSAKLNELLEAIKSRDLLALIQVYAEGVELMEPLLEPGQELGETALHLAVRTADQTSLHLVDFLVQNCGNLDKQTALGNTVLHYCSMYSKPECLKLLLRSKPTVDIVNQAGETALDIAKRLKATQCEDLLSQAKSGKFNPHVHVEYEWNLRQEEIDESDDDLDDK
# UHRF1 ctr MBD2: inhibits human UHRF1 binding to methylated oligonucleotide, MBD2 counter-screen | 1,000 compounds, 25% hits | inhibition, % at 4.4 µM | TR-FRET | shares compounds with MBD2 inh;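 also: UHRF1 SRA domain binding a labeled hemimethylated CpG hairpin DNA; 0% = vehicle only and 100% = reference inhibitor with vehicle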
# MBD2 DBD conf: confirmation of human MBD2-DBD methylated oligonucleotide binding inhibitors; shares compounds with MBD2 inh; TR-FRET MBD2-DBD binding to methylated oligonucleotide; inhibition, % at 4.4 µM; 1,000 compounds, 26% hits; AID 720531; in the data active = inhibition above about 14%
# * marks the source's active call; other numbers are inactive results; . = no result given. An excerpt weighted towards active compounds, which were near 2% of everything screened. Rule as the data show it, unless noted: active = inhibition above about 21%; inactive = the rest.
SMILES,TDP2 absorb,ARFGAP1 inh,MBD2 inh,UHRF1 binding,LEDGF integ inh,ASAP1 GAP inh,UHRF1 ctr MBD2,MBD2 DBD conf
Cc1cc(NC(=O)c2ccc3[nH]c(C)c(C)c3c2)ccn1,-8.7,11.5,14.1*,0.7,2.6,1.8,9.5,3.2
COc1ccc(CC(=O)Nc2cccc(S(=O)(=O)N3CCCCC3)c2)cc1,6.9,10.9,39.6*,-2.5,1.4,4.8,2.2,1.8
O=[N+]([O-])c1ccc(NN=Cc2cc(Br)ccc2O)nc1,1.4,-6.3,18.4*,-2.7,-0.4,-0.4,3.9,0.6
CCCc1nc2ccc(C)cn2c1Cc1ccsc1,2.7,6.2,16.2*,22.4*,-2.1,0.4,9.9,6.6
CN=C1S/C(=C/c2cc(C)n(-c3cc(C)ccc3OC)c2C)C(=O)N1C,9.7,.,-3.7,-3.3,-1.1,.,.,.
O[C@H](COc1ccc(Cl)cc1)CN1CCC(C(O)(c2ccccc2)c2ccccc2)CC1,-5.0,.,-0.2,-1.5,1.6,.,.,.
O=C(O)CC1(O)C(=O)N(Cc2ccccc2)c2ccccc21 (centres undefined),-4.2,-6.1,-2.6,-2.5,4.1,5.1,.,.
Cn1cccc1CC(=O)N/N=C/c1ccco1,0.4,-8.0,-2.3,-0.8,4.7,9.9,.,.
O=C(Nc1cccc(Cl)c1N1CCOCC1)c1ccco1,-22.6,9.8,1.7,6.4,-5.8,10.3,.,.
CN(Cc1ccccc1)C(=O)c1[nH]cnc1C(=O)Nc1ccccc1,9.2,7.7,0.3,0.5,1.5,-4.2,.,.
CC(Sc1nnnn1C)C(=O)Nc1nc(-c2ccc(F)c(F)c2)cs1 (centres undefined),-1.6,1.3,18.3*,26.6*,11.2,15.8,2.0,3.6
NS(=O)(=O)c1ccc(-c2ccc(C=NC3CCS(=O)(=O)C3)o2)cc1 (centres undefined),0.9,-4.3,-4.3,-3.5,-0.6,-13.5,.,.
CCOc1ccccc1N(CC(=O)O)S(=O)(=O)c1ccccc1,-1.7,-6.0,2.8,4.1,0.2,-2.2,.,.
COc1cccc(O[C@H]2C=C[C@@H](c3ccccc3)O[C@@H]2CO)c1,4.0,.,-6.2,1.4,-1.0,.,.,.
Cc1ccc(C)c(N(CC(=O)N/N=C/c2ccc(-c3ccc([N+](=O)[O-])cc3)o2)S(=O)(=O)c2ccccc2)c1,-15.5,-7.8,-8.2,-0.7,4.8,-8.0,.,.
COC(=O)[C@H](CC(C)C)N(Cc1cn(CC2CCCCC2)nn1)S(=O)(=O)c1ccccc1Br,-6.3,.,17.3*,18.5,4.2,.,8.2,10.6
CCOC(=O)[C@]12CCCC3=C1N(CCC3)C(=O)[C@@H](CC(=O)NCc1ccccc1)C2,6.8,.,-2.6,-1.5,-0.4,.,.,.
CC(C)CC(=O)N1CCN(Cc2ccc(Br)cc2)CC1,-1.2,8.8,-2.1,-1.8,0.3,-12.1,.,.
COc1ccc(-c2nc3c4ccccc4ccn3c2Cc2cccc(F)c2)cc1OC,-9.4,-2.5,15.5*,15.4,2.7,-8.9,6.5,4.5
COC(=O)CSc1nnc(-c2ccco2)n1-c1ccc(C)cc1,2.9,7.6,-5.4,-0.2,0.5,10.2,.,.
Cc1cccc(-c2nnc(SCc3cccc4ccccc34)n2-c2ccc(Cl)cc2)c1,-0.9,.,5.6,2.0,0.3,.,.,.
Cn1c(Cc2cccs2)nnc1SCC(=O)Nc1ccc2c(c1)OCO2,0.6,.,0.2,2.0,-1.2,.,.,.
CCOC(=O)CSc1nc(C(C)C)nc2sc(C)c(C)c12,-0.5,-3.0,45.5*,1.9,-1.1,1.7,2.5,3.6
O=C1CCCCC1Nc1ccc(Br)cc1 (centres undefined),8.2,2.0,13.2*,21.5*,-1.1,5.0,2.0,1.4
O=C(/C=C/c1ccc(-c2ccccc2[N+](=O)[O-])o1)c1ccco1,-1.1,12.5,14.4*,34.1*,10.6,0.3,4.5,-0.8
SMILES,TDP2 absorb,ARFGAP1 inh,MBD2 inh,UHRF1 binding,LEDGF integ inh,ASAP1 GAP inh,UHRF1 ctr MBD2,MBD2 DBD conf
O=C(NCCOc1ccccc1Cl)C(=O)c1c[nH]c2ccccc12,5.1,8.8,0.6,0.5,0.7,13.9,.,.
N#Cc1ccc(CSc2nnc(NC(=O)C3CCCO3)s2)cc1 (centres undefined),2.8,7.5,16.7*,24.5*,2.9,1.6,6.6,1.8
O=C(/C=C/c1cccs1)N1CCC2(CC1)Oc1ccc(Cl)cc1C(=O)C21CC(c2cccnc2)=NO1 (centres undefined),-3.8,-2.1,16.0*,-1.9,11.1,-2.4,6.3,2.2
Cc1ccc(C)c2[nH]c(=O)c(CN(CCN3CCOCC3)Cc3nnnn3CC3CCCO3)cc12 (centres undefined),-10.9,3.0,17.7*,2.7,-0.8,-11.1,5.7,0.7
COC(=O)C(=Cc1ccncc1)c1cccc2ccccc12,0.7,3.4,39.7*,0.1,2.0,9.2,7.3,2.1
CCC1CCCCN1C(=O)COC(=O)c1cccs1 (centres undefined),6.7,10.5,17.3*,14.2,-1.4,-5.4,0.7,7.1
CC(=O)CC[C@@H]1CC[C@]2(CCCN(C(=O)C3CCCCC3)C2)O1,4.3,.,-2.5,-1.1,-0.9,.,.,.
CC(=O)Nc1ccc(NC(=O)CSc2nnc(C)c(=O)n2N)cc1,5.1,0.5,1.6,-3.4,-0.4,3.6,.,.
CCOC(=O)c1cccc(NC(=O)CN(C)S(=O)(=O)c2ccc(F)cc2)c1,8.0,.,0.9,0.6,0.6,.,.,.
C=C(C)C(=O)Nc1cccc(C2=NOC3(C2)C[C@@H](C(N)=O)N(C(=O)CCCCC)C3)c1 (some centres undefined),10.0,2.4,44.1*,89.7*,41.4*,-6.4,100.3*,82.3*
COc1ccc(C2C3=C(CC(C)(C)CC3=O)Oc3ncn(CCO)c(=N)c32)cc1OC (centres undefined),-5.2,3.4,49.0*,6.2,-2.1,-2.1,6.9,1.5
CC(=O)Nc1cc(-c2cccc(C(=O)N(C)C)c2)cn2c(-c3ccc(C(C)=O)cc3)cnc12,4.5,-2.1,14.0*,-2.7,-2.4,10.9,7.6,4.6
C=CCn1c(=O)c2c(nc3n2CCCN3Cc2ccccc2)n(C)c1=O,14.3,-4.9,15.2*,25.0*,6.5,7.1,5.3,2.1
Cc1ccccc1NC(=O)N1CCC(NC(=O)C2CCCCC2)CC1,12.7,13.2,14.2*,19.2,1.4,3.1,6.2,5.2
